Results published in PMC5634614 (Molecular imaging and biology : MIB : the official …, 2017).
Like-named read-outs stand apart in the source and are kept apart here.

How the values were obtained:
[1] = biological target: T1, TSPO (Rattus norvegicus, UniProt P16257); experiment: Radioligand displacement of [3H]PK11195 in C6 glioma cell lysate; assay type: binding; conditions: for TSPO binding affinity, fold greater than 1 (DPA-714): relative to 1 (DPA-714); for TSPO binding affinity, fold greater than 2 (VUIIS1008): relative to 2
[2] = Plasma protein binding; assay type: in vitro ADME
[3] = biological target: mitochondrial TSPO (mTSPO) (Mus musculus, UniProt P50637); experiment: 2D 1H-15N HSQC NMR titration of TSPO with ligands; assay type: binding; conditions: 5.0 mM ligand, 0.2 mM TSPO in DPC
In short: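 15N-labeled mitochondrial TSPO was expressed in E. coli BL21(DE3) in M9 minimal medium, then solubilized and purified in DPC detergent. 2D 1H-15N HSQC spectra were recorded with and without ligand (5.0 mM) on an 800-MHz spectrometer at 42 °C. Samples held 0.2 mM TSPO in ~2 % (w/v) DPC, 25 mM MES pH 6.0 and 100 mM NaCl.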

[4] = biological target: T1, TSPO; conditions: ref [18], [19], cited from earlier work
[5] = biological target: C6-2B mitochondria (rat glioma); conditions: C6-2B mitochondria (rat glioma) with [3H]PK11195; ref [28]; cited from earlier work
[6] = biological target: T1, TSPO; conditions: n = 5, prior study, ref [18], [19], cited from earlier work

CCc1cc(C)nc2c(CC(=O)N(CC)CC)c(-c3ccc(OCCF)cc3)nn12 [3A, N,N-diethyl-2-(7-ethyl-2-(4-(2-fluoroethoxy)-phenyl)-5-methylpyrazolo[1,5-a]pyrimidin-3-yl)acetamide]
IC50 [1]: 0.0144 nM
Ki [1]: 0.00704 nM
TSPO binding affinity, fold greater than 1 (DPA-714) [1]: 500 fold
TSPO binding affinity, fold greater than 1 (DPA-714) ([1]; listed as VUIIS1009A): approximately 500 fold
TSPO binding affinity, fold greater than 2 (VUIIS1008) [1]: 20 fold
unbound fraction compared with DPA-714 [2]: lower unbound fraction than DPA-714

CCc1cc(C)n2nc(-c3ccc(OCCF)cc3)c(CC(=O)N(CC)CC)c2n1 [3B, N,N-diethyl-2-(5-ethyl-2-(4-(2-fluoroethoxy)phenyl)-7-methylpyrazolo[1,5-a]pyrimidin-3-yl)acetamide]
saturation of ligand-bound state of TSPO (HSQC) [3]: completely saturated the ligand-bound state
IC50 [1]: 0.0194 nM
Ki [1]: 0.00947 nM
TSPO binding affinity, fold greater than 1 (DPA-714) [1]: 500 fold
TSPO binding affinity, fold greater than 1 (DPA-714) ([1]; listed as VUIIS1009B): approximately 500 fold
TSPO binding affinity, fold greater than 2 (VUIIS1008) [1]: 20 fold
unbound fraction compared with DPA-714 [2]: lower unbound fraction than DPA-714
unbound fraction, difference compared with 3A [2]: 0.54%

CCc1cc(CC)n2nc(-c3ccc(OCCF)cc3)c(CC(=O)N(CC)CC)c2n1 [VUIIS1008]
IC50 ([4]; previously reported): 0.3 nM

CCC(C)N(C)C(=O)c1cc2ccccc2c(-c2ccccc2Cl)n1 (stereo not shown) [[^3H]PK11195]
Kd [5]: 5.73 ± 2.38 nM

CCc1cc(CC)n2nc(-c3ccc(OCC[18F])cc3)c(CC(=O)N(CC)CC)c2n1 [[^18F]VUIIS1008, 2-(5,7-diethyl-2-(4-(2-[(18)F]fluoroethoxy)phenyl)pyrazolo[1,5-a]pyrimidin-3-yl)-N,N-diethylacetamide]
VT (total distribution volume from kinetic parameters) ([6]; brain): 4.210 ± 1.612
k1 ([6]; brain): 0.881 ±0.392
k1/k2 ([6]; brain): 0.855 ± 0.325
k2 ([6]; brain): 2.078 ± 1.666
k3 ([6]; brain): 0.172 ± 0.070
k3/k4 (binding potential, BPND) ([6]; brain): 4.435 ± 1.387
k4 ([6]; brain): 0.037 ± 0.004
VT (total distribution volume from kinetic parameters) ([6]; tumor): 25.224 ± 10.035
k1 ([6]; tumor): 0.709 ± 0.306
k1/k2 ([6]; tumor): 1.902 ± 0.816
k2 ([6]; tumor): 0.442 ± 0.101
k3 ([6]; tumor): 0.113 ±0.013
k3/k4 (binding potential, BPND) ([6]; tumor): 12.634 ± 1.406
k4 ([6]; tumor): 0.009 ± 0.002
enhancement in TSPO affinity compared to 1 ([4]; prior studies): 36 fold
